# In PubChem BioAssay AID1800 (The Scripps Research Institute Molecular Screening Center, 2009):
# The whole screen tested about 290,000 compounds, of which about 1,600 (0.55%) were called active.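 Rule for the calls: active = inhibition above the mean of all tested compounds plus 3 SD, set per campaign (cut at about 35% in these data); inactive = the rest.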 The full list was thinned out, with actives kept by preference.
# System: Hepatitis C virus NS3 helicase
# Experiment: inhibitors of HCV NS3 helicase, primary screen, biochemical, Cy5 molecular beacon fluorescence (AID 1800);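 note: 0% = DMSO wells and 100% = thioflavine S control wells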
# Conditions: NS3 helicase DNA unwinding, at 10.9 µM, active compounds read high
# Summary of the method: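 Test system: hepatitis C virus NS3 helicase domain fragment enzyme. Also added: annealed dual-labelled DNA beacon duplex, ATP-started. Timing: 60 min unwinding reaction at 25 °C after ATP addition. Technique: Cy5 fluorescence. Measure: % inhibition of unwinding.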
row,SMILES,inhibition
1,COC(=O)c1ccccc1NC(=O)C1CCN(C(=O)N2CCOc3ccccc32)CC1,-12.1% (inactive)
2,COc1ccc(/C=C(/NC(=O)c2ccco2)C(=O)Nc2ccc(C(C)=O)cc2)cc1,2.61% (inactive)
3,Cc1ccccc1Nc1nnc(SCC(=O)c2cc3ccccc3o2)s1,47.4% (active)
4,O=C(CCl)NNc1cccc(Cl)n1,60.9% (active)
5,Cc1ccc(N=C2NC(=O)/C(=C/C=C/c3ccco3)S2)cc1C,60.8% (active)
6,COc1ccc(OC)c(-n2nnnc2SCC(=O)Nc2cc(C)ccc2OC)c1,-1.59% (inactive)
7,Cc1ccc(C)c(-n2c(SCC(=O)O)nc3sc4c(c3c2=O)CCCC4)c1,37.1% (active)
8,COCCN(C(=O)CCC(=O)Nc1ccccn1)C(C(=O)NCCC(C)C)c1ccc(OC)cc1 (stereo not given),0.66% (inactive)
9,COc1ccc(C)cc1N(CC(=O)N1CCCC1)S(=O)(=O)c1ccccc1,21% (inactive)
10,CC1Sc2ccc(S(=O)(=O)CCC(=O)NCc3ccccc3Cl)cc2NC1=O (stereo not given),8.3% (inactive)
11,CN1C/C(=C/c2cccs2)C(=O)/C(=C\c2cccs2)C1,9.92% (inactive)
12,COc1ccccc1CCCNC(=O)C1CCC(=O)N(CCN2CCOCC2)C1 (stereo not given),7.14% (inactive)
13,C=CCOc1cccc(C2C(C(=O)c3ccc(C)o3)=C(O)C(=O)N2CCCn2ccnc2)c1 (stereo not given),-4.21% (inactive)
14,COc1cc2c(cc1OC)C(c1ccccc1Br)NC(=O)C2 (stereo not given),1.43% (inactive)
15,Cc1cccc(-n2ncc(Cl)c(Cl)c2=O)c1,10.4% (inactive)
16,O=C1C=CC(=O)N1c1ccc(N2CCCCC2)cc1,45.2% (active)
17,CCc1noc(C)c1C(=O)N1CCCC(N2CCN(c3ccc(F)cc3)CC2)C1 (stereo not given),8.93% (inactive)
18,O=C(O)c1ccc(/C=N/Nc2nc(N3CCCCC3)nc(N3CCCCC3)n2)cc1,3.13% (inactive)
19,Cc1cccc(OCC(=O)NCCCNC(=O)c2ccccn2)c1,4.84% (inactive)
20,CC(=O)Nc1ccc(NC(=O)COc2ncnc3ccccc23)cc1,8.73% (inactive)
21,O=S(=O)(NC1CC1)c1ccc(Cl)cc1,4.09% (inactive)
22,CC(C)(C)NC(=O)CSc1nnc(NC(=O)CCc2ccccc2)s1,-6.73% (inactive)

row,SMILES,inhibition
1,CCOc1ccccc1/C=c1\sc2nc(-c3ccco3)nn2c1=O,27.9% (inactive)
2,CCc1cc2c(=O)n(-c3ccccc3)c(SCC(=O)O)nc2s1,5.68% (inactive)
3,Cc1ccc(C(=O)COC(=O)CCN2C(=O)C3C4CCC(C4)C3C2=O)cc1C (stereo not given),19.3% (inactive)
4,Cc1ccc(OCC(=O)Nc2ccccc2Sc2ccc(Cl)cc2)c([N+](=O)[O-])n1,-5.04% (inactive)
5,O=C(COc1ccc2c(c1)CCC2)N1CCN(c2ccc(F)cc2)CC1,-11.2% (inactive)
6,COc1cccc(C2Nc3cccc4cccc(c34)N2)c1,-11.8% (inactive)
7,O=C(CCCN1C(=O)/C(=C\c2ccco2)SC1=S)Nc1cccc2ccccc12,40.1% (active)
8,O=C1N/C(=C/c2cccn2-c2ccccc2)C(=O)N1c1cccc(Cl)c1,43% (active)
9,COc1ccc(S(=O)(=O)N(C)CC(=O)N2CCCC2)cc1,-9.23% (inactive)
10,CCCn1cc(S(=O)(=O)c2ccc(C)cc2)c(=O)c2cc(OCC)ccc21,-5.21% (inactive)
11,CCCOc1ccc(C2C(C(=O)c3ccc(C)o3)=C(O)C(=O)N2CCCn2ccnc2)cc1 (stereo not given),-15.3% (inactive)
12,CC(=O)c1ccccc1OCc1ccc(C(=O)c2ccccc2)cc1,-8.3% (inactive)
13,CCn1c(C)c(C)c2cc(C(=O)N3CCN(c4cccc(C)c4C)CC3)ccc21,2.52% (inactive)
14,CS(=O)(=O)c1ccc2c(c1)SC1=NC(=O)/C(=C/c3ccco3)C(=N)N12,39.8% (active)
15,Cc1ccccc1NC(=O)CN1C(=O)N/C(=C\c2cccn2-c2cccc(C(=O)O)c2)C1=O,21.8% (inactive)
16,O=C(Oc1ccc(C(=S)N2CCOCC2)cc1)c1ccc(F)cc1,-0.77% (inactive)
17,Cc1nn2c(c1-c1ccccc1)N=C(c1ccco1)CC2c1ccccc1 (stereo not given),39.1% (active)
18,CNS(=O)(=O)c1cccc(C(=O)NCC2CCCCC2)c1,-9.16% (inactive)
19,Cc1ccc(CSCC(N)C(=O)O)cc1 (stereo not given),0.78% (inactive)
20,Cc1ccc(OCC(=O)c2cc(C)n(Cc3ccco3)c2C)c([N+](=O)[O-])n1,41.5% (active)
21,O=[N+]([O-])c1cc(Cl)cc(/C=N/NC(=S)Nc2cc(S(=O)(=O)N3CCOCC3)ccc2Cl)c1O,40.4% (active)
22,CC(=O)Nc1ccc(C(=O)N(C2=NC(C)CS2)c2ccc(Cl)cc2)cc1 (stereo not given),-10.2% (inactive)

row,SMILES,inhibition
1,O=C(N/N=C/c1ccco1)c1ccc(NC(=O)C2CC2)cc1,2.86% (inactive)
2,O=C(Nc1ccccc1)C1CCN(C(=O)c2ccc(Br)cc2)CC1,-8.93% (inactive)
3,Cc1ccc(Nc2ncnc3c2cnn3C)c(C)c1,5.11% (inactive)
4,Cc1cc(C)n(CCC(=O)N2CCN(S(=O)(=O)c3ccc(C)c(C)c3)CC2)n1,-5.54% (inactive)
5,COCCCNS(=O)(=O)c1cccc(S(=O)(=O)c2cccc(S(=O)(=O)NCCCOC)c2)c1,3.55% (inactive)
6,Cc1ccc(S(=O)(=O)Oc2ccc(/C=N/NC(=O)c3ccncc3)cc2)cc1,-3.55% (inactive)
7,CC(=O)N1CCC(C(=O)Nc2nc(-c3ccccc3)ns2)CC1,1.62% (inactive)
8,CC1(C)CC(=O)c2c(n(S(=O)(=O)c3ccccc3)c3ccc(NS(=O)(=O)c4ccccc4)cc23)C1,-3.21% (inactive)
9,Cc1ccc(S(=O)(=O)NCCCn2ccnc2)cc1C(=O)NC(C)C,-0.51% (inactive)
10,Cc1ccc(NC(=O)[C@H](Cc2ccccc2)NC(=O)C2CCNCC2)cc1,-12.4% (inactive)
11,Cn1ncc2c(N3CCCCC3)nc(NCCCO)nc21,5.11% (inactive)
12,Cc1ccc(/C=C/C(=O)Nc2cc(S(=O)(=O)N3CCCCCC3)ccc2OCC(F)(F)F)o1,21.8% (inactive)
13,Oc1ccc(C2Nc3cccc4cccc(c34)N2)cc1,9.35% (inactive)
14,Cc1cccc(N2CCN(C(C)C(=O)N3CCc4ccccc43)CC2)c1C (stereo not given),-14.8% (inactive)
15,COc1ccc(N(C(=O)c2snc(C(N)=O)c2N)C(C(=O)NC2CCCC2)c2ccc(C)o2)c(OC)c1 (stereo not given),-6.52% (inactive)
16,O=C(c1ccc(F)cc1)n1c(=S)nc2ccccn21,12% (inactive)
17,Cc1ccc(N2NC(=O)/C(=C/C=C/c3ccco3)C2=O)cc1C,31.6% (inactive)
18,O=C(CC1C(=O)NCCN1C(=O)c1ccc([N+](=O)[O-])cc1)Nc1cccc(Cl)c1 (stereo not given),-5.86% (inactive)
19,COc1ccc(C(=O)CC(=O)C(=O)Nc2cc([N+](=O)[O-])ccc2OC)cc1,12.6% (inactive)
20,CC1=NN(c2ccc(Cl)c(C(=O)O)c2)C(=O)/C1=C/c1ccc(-c2ccccc2[N+](=O)[O-])o1,43.5% (active)
21,Oc1oc(-c2ccccc2Br)nc1/C=N/c1ccccn1,-6.78% (inactive)
